Laboratory results from ChEMBL document CHEMBL4002602, “Design, Synthesis of Novel, Potent, Selective, Orally Bioavailable Adenosine A2A Receptor Antagonists and Their Biological Evaluation” (J Med Chem, 2017).
Calls of active or inactive are those of the source. The calls are words filed in the database; no cut-off is given here.

Legend:
[1] = biological target: T1, Adenosine receptor A1 (Homo sapiens) (UniProt P30542); experiment: Antagonist activity at human adenosine A1 receptor expressed in HEK293 cell membranes assessed as decrease in CPA/forskolin-induced cAMP level at 30 uM pretreated for 15 mins followed by agonist addition for 15 mins and subsequent forskolin stimulation measured after 30 mins; assay type: functional, cell-based
T1 sequence (whole entry): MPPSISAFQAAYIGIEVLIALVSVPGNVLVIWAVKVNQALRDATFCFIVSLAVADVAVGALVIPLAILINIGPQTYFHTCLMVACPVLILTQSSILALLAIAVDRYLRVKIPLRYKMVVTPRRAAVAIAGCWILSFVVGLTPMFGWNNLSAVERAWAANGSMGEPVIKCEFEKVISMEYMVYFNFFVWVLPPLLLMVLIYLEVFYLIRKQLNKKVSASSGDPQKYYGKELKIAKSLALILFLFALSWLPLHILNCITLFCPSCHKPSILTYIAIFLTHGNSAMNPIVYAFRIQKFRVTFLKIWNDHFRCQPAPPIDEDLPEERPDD
Procedure, shortened: (§1)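 Whole HEK-A1 cells were seeded overnight and then pretreated with 1 U/ml ADA for 90 min at 37 °C and 5% CO2. Compound was added for 15 min, then 1 nM CPA for 15 min, then forskolin for 30 min, at room temperature in incomplete DMEM with ADA and 20 μM rolipram. cAMP was read by HTRF (620/665 nm). Compounds ran at 12 concentrations in triplicate, with 10 or 30 μM as the top concentration.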

[2] = biological target: CYP2C9 (Homo sapiens, UniProt P11712); experiment: Inhibition of CYP2C9 in human liver microsomes at 5 to 25 uM using diclofenac as substrate preincubated for 5 mins with substrate followed by NADPH addition measured after 10 mins by LC-MS/MS analysis; assay type: ADME; settings: human liver microsomes, probe diclofenac
[3] = biological target: T2, Adenosine receptor A3 (Homo sapiens) (UniProt P0DMS8); experiment: Displacement of [3H]-HEMADO from human adenosine A3 receptor expressed in HEK293 cell membranes at 30 uM measured after 90 mins
T2 sequence (whole entry): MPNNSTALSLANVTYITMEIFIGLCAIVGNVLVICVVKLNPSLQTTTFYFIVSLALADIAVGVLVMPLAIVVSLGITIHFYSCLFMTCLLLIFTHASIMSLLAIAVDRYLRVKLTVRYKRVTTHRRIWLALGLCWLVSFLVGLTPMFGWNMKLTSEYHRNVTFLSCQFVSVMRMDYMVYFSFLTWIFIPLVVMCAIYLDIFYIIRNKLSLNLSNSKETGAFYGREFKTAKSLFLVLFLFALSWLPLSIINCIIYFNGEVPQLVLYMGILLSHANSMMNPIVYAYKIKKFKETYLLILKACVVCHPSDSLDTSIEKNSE

[4] = biological target: CYP1A2 (Homo sapiens, UniProt P05177); experiment: Inhibition of CYP1A2 in human liver microsomes at 5 to 25 uM using phenacetin as substrate preincubated for 5 mins with substrate followed by NADPH addition measured after 10 mins by LC-MS/MS analysis; assay type: ADME; settings: human liver microsomes, probe phenacetin
[5] = Apparent permeability across apical to basolateral side in human Caco2 cells at 5 uM after 90 mins; assay type: ADME, cell-based; settings: Caco-2
[6] = test system: HepG2; experiment: Cytotoxicity against human HepG2 cells; assay type: cell-based
[7] = test system: Rattus norvegicus; experiment: Clearance in Wistar rat at 3 mg/kg, iv by LC/MS/MS analysis relative to hepatic blood flow; assay type: ADME, organism-based; settings: in vivo
[8] = Half-life in rat hepatocytes at 1 uM by LC-MS/MS analysis; assay type: ADME, cell-based, Hepatocyte
[9] = test system: Rattus norvegicus; experiment: Neuroprotective activity in po dosed 6-OHDA-lesioned Wistar rat model of parkinson disease assessed as increase in L-DOPA induced contralateral rotations pretreated for 30 mins followed by benserazide addition and subsequent L-DOPA stimulation for 30 mins measured at 60 mins post dose; assay type: functional, organism-based
Procedure, shortened: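 Male Wistar rats (295–305 g) anesthetized with ketamine/xylazine and given desipramine 10 mg/kg i.p. 30 min before 6-OHDA lesioning. At two weeks, rats were screened with apomorphine 0.05 mg/kg i.p. and kept only if they made ≥100 rotations in 1 h. Compound (30 or 100 mg/kg p.o., in 1% Tween 80/0.5% MC) was given 30 min before benserazide. L-DOPA 4 mg/kg i.p. followed 30 min later. Contralateral rotations counted over 2 h; one-way ANOVA with Dunnett's test.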

[10] = biological target: CYP3A (Homo sapiens, UniProt P08684+P20815+P24462+Q9HB55); experiment: Inhibition of CYP3A in human liver microsomes at 5 to 25 uM using testosterone as substrate preincubated for 5 mins with substrate followed by NADPH addition measured after 10 mins by LC-MS/MS analysis; assay type: ADME; settings: human liver microsomes, probe testosterone
[11] = biological target: CYP2D6 (Homo sapiens, UniProt P10635); experiment: Inhibition of CYP2D6 in human liver microsomes at 5 to 25 uM using dextromethorphan as substrate preincubated for 5 mins with substrate followed by NADPH addition measured after 10 mins by LC-MS/MS analysis; assay type: ADME; settings: human liver microsomes, probe dextromethorphan
[12] = Protein binding in rat serum at 1 uM after 6 hrs by HT dialysis method; assay type: ADME, cell-free; settings: read-out: PB (converted)
[13] = biological target: T1, Adenosine receptor A1 (Homo sapiens); experiment: Antagonist activity at human adenosine A1 receptor expressed in HEK293 cell membranes assessed as decrease in CPA/forskolin-induced cAMP level at 10 uM pretreated for 15 mins followed by agonist addition for 15 mins and subsequent forskolin stimulation measured after 30 mins; assay type: functional, cell-based; procedure, shortened: as §1
[14] = biological target: T3, Adenosine receptor A2b (Homo sapiens) (UniProt P29275); experiment: Antagonist activity at human adenosine A2B receptor expressed in HEK293 cell membranes assessed as decrease in NECA/forskolin-induced cAMP level at 10 uM pretreated for 15 mins followed by agonist addition for 15 mins and subsequent forskolin stimulation measured after 30 mins; assay type: functional, cell-based
T3 sequence (whole entry): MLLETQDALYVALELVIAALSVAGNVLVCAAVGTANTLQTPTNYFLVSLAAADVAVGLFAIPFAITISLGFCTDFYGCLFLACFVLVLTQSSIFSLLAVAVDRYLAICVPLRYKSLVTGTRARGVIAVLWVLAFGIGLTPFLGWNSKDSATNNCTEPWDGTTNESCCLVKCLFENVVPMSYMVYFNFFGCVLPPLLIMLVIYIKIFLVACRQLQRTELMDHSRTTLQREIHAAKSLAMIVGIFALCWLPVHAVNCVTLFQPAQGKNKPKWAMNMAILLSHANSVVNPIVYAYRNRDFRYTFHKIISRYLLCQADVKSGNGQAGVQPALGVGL
Procedure, shortened: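 Whole HEK-A2B cells were seeded overnight and then pretreated with 1 U/ml ADA for 90 min at 37 °C and 5% CO2. Compound was added for 15 min, then 70 nM NECA for 15 min, at room temperature with mixing in incomplete DMEM with ADA. cAMP was read by HTRF (620/665 nm). Compounds ran at 12 concentrations in triplicate, with 10 μM as the highest tested concentration.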

[15] = biological target: hERG (KCNH2) (Homo sapiens, UniProt Q12809); experiment: Inhibition of [3H]-astemizole binding to human ERG at 3 uM after 2 hrs by liquid scintillation counting method relative to control; settings: probe [3H]-astemizole
Chain of hERG (KCNH2) (Q12809 whole entry): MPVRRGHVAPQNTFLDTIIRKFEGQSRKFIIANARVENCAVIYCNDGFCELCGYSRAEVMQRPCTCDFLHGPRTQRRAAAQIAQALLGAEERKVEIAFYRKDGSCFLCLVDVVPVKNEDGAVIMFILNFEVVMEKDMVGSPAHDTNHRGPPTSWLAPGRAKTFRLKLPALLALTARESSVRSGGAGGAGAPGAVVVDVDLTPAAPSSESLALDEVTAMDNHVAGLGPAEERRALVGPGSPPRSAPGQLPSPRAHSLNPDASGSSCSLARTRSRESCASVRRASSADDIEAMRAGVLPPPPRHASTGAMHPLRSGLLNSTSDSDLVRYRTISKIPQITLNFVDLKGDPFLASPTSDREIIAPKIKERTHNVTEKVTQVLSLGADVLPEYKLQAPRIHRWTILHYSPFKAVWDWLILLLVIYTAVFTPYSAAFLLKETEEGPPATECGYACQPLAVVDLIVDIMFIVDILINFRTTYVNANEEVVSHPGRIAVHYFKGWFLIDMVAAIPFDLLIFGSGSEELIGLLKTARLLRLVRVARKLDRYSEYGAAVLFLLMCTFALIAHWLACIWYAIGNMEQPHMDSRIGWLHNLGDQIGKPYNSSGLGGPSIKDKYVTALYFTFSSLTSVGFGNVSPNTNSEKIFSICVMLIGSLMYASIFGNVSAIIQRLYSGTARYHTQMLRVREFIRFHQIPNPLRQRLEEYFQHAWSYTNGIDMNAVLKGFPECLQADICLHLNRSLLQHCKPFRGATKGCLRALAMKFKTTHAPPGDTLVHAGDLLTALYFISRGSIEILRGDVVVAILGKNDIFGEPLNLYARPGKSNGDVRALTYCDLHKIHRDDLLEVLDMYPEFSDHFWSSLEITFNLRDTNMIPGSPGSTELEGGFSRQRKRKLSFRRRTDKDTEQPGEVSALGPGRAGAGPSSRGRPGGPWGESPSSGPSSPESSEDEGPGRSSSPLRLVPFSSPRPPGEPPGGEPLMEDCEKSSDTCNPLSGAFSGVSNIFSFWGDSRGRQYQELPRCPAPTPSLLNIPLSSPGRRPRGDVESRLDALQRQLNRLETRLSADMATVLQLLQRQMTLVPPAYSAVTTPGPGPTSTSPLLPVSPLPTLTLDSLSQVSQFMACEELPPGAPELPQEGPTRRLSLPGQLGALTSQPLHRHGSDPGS

Chain of CYP1A2 (P05177 whole entry): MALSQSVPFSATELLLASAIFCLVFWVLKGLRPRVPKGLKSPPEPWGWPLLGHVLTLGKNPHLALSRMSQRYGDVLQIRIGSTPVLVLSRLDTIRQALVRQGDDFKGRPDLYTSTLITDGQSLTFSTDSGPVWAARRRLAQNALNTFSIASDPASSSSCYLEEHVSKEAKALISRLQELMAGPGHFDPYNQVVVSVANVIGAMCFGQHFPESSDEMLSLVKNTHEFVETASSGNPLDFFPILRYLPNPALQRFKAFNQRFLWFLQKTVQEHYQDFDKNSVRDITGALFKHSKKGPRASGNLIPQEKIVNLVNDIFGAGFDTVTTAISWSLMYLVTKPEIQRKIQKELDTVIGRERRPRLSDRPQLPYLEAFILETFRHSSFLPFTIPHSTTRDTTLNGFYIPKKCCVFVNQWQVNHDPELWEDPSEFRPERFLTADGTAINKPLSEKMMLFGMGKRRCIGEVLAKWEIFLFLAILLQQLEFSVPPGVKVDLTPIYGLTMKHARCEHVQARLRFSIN
Chain of CYP2C9 (P11712 whole entry): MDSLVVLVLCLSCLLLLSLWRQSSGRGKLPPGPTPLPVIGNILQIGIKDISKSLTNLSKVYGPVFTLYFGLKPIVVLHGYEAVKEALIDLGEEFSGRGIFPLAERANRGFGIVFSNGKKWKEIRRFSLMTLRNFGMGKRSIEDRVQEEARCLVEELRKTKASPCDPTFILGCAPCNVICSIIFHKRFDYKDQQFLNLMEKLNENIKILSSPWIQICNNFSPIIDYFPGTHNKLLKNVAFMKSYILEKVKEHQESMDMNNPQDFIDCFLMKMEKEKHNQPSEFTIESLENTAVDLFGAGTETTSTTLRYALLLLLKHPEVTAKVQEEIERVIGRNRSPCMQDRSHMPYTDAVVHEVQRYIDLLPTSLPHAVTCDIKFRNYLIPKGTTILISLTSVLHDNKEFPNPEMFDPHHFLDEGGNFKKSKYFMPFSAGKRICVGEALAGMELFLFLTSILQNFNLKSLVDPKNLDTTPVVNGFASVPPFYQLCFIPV
Chain of CYP2D6 (P10635 whole entry): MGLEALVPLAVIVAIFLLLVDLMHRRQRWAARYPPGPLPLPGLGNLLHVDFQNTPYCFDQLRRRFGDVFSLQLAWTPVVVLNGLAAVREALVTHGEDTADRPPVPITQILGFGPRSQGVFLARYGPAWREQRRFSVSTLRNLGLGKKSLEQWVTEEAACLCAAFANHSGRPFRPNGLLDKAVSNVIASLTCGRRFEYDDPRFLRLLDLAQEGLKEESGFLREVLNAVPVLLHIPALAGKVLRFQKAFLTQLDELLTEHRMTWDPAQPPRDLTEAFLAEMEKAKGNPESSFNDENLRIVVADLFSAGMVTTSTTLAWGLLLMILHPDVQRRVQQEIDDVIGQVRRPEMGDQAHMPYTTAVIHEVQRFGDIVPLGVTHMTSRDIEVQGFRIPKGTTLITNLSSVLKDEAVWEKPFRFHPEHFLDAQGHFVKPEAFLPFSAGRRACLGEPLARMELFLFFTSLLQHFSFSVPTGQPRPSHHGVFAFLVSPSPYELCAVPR

With CCN(CC)C1CCC(C)(C(=O)Nc2nc3c(OC)ccc(N4CCOCC4)c3s2)CC1 (centres undefined) the Activity [1] was “inactive”, the IC50 at 10 min [2] was greater than 50 µM and the Activity [3] was “inactive”. For the same molecule, the IC50 at 10 min [4] was greater than 50 µM, the Papp A→B at 1.5 h, 5 µM [5] was 3.7 ×10⁻⁶ cm/s and the IC50 [6] was greater than 100 µM. For the same molecule, the clearance [7] was 60 to 65%, the half-life at 1 µM [8] was greater than 1 h and the Activity [9] was “Dose-dependent effect”. For the same molecule, the IC50 at 10 min [10] was greater than 50 µM, the IC50 at 10 min [11] was greater than 50 µM and the fraction unbound at 6 h, 1 µM [12] was 0.24.
For COc1cnc(N2CCOCC2)c2sc(NC(=O)C(C)(C)Oc3ccc(F)cc3)nc12, the Activity [13] was “inactive”.
For COc1ccc(N2CCOCC2)c2sc(NC(=O)C(C)(C)Oc3ccc(F)c(F)c3)nc12, the Activity [13] was “inactive”, the Activity [14] was “inactive” and the inhibition at 2 h, 3 µM [15] was less than 5%.
With COc1ccc(N2CCOCC2)c2sc(NC(=O)C3(C)CCC(C)(O)CC3)nc12 (centres undefined) the Activity [1] was “inactive”, the IC50 at 10 min [2] was greater than 25 µM and the Activity [3] was “inactive”. It also gave an IC50 at 10 min [4] greater than 25 µM, a Papp A→B at 1.5 h, 5 µM [5] of 12.2 ×10⁻⁶ cm/s and an IC50 [6] greater than 100 µM. The clearance [7] was 60 to 65%, the half-life at 1 µM [8] was greater than 1 h and the IC50 at 10 min [10] was greater than 25 µM. The IC50 at 10 min [11] was greater than 25 µM and the fraction unbound at 6 h, 1 µM [12] was 0.13.
In the case of COc1ccc(N2CCOCC2)c2sc(NC(=O)C(C)(C)Oc3ccc(F)cc3)nc12, the Activity [14] is reported as “inactive” and the inhibition at 2 h, 3 µM [15] is reported as less than 5%.
